Experimental data: ChEMBL document CHEMBL2034817, “Synthesis and evaluation of 4- and 5-pyridazin-3-one phenoxypropylamine analogues as histamine-3 receptor antagonists” (Bioorg Med Chem, 2012)
pIC50, pKi: −log10 of the molar value. Activity calls are given as the source filed them. The calls are words filed in the database; no cut-off is given here.

Experiments:
[1] = molecular target: Histamine H3 receptor (Rattus norvegicus, UniProt Q9QYN8); assay: Displacement of [3H]-Nalpha-methylhistamine from rat histamine H3 receptor expressed in CHO-A3 cells after 4 hrs by scintillation proximity assay; assay type: cell-based
Outline: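 Rat H3 receptor in pIRES-neo3 stably transfected into CHO-A3 cells, clonally selected; washed membranes in Tris–HCl pH 7.4, 5 mM MgCl2, 0.1% BSA, 10 µg protein/well; ~1 nM final [3H]-N-alpha-methylhistamine, compounds 0.01 nM–30 µM, SPA beads, 4 h room temperature, dark; nonspecific with 10 µM clobenpropit; scintillation counting.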

[2] = molecular target: Histamine H3 receptor (Homo sapiens, UniProt Q9Y5N1); assay: Displacement of [3H]-Nalpha-methylhistamine from human histamine H3 receptor expressed in CHO cells after 4 hrs by scintillation proximity assay; assay type: cell-based
Outline: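 Membranes from CHO cells stably expressing human H3 receptor, in 50 mM Tris–HCl pH 7.4, 5 mM MgCl2, 0.1% BSA, 10 µg protein/well; ~1 nM final [3H]-N-alpha-methylhistamine; compounds 0.01 nM–30 µM; SPA beads; 4 h room temperature, dark; nonspecific binding with 10 µM clobenpropit; scintillation counting. Assay-to-assay variation typically within 2.5-fold.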

[3] = Half life in monkey liver microsomes; assay type: ADME, Macaca mulatta, Microsome; settings: rhesus monkey
[4] = molecular target: Histamine H2 receptor (Homo sapiens, UniProt P25021); assay: Binding affinity to human histamine H2 receptor
[5] = Half life in rat liver microsomes; assay type: ADME, Microsome
[6] = molecular target: Cytochrome P450 2C9 (Homo sapiens, UniProt P11712); assay: Inhibition of CYP2C9; assay type: ADME
[7] = Half life in mouse liver microsomes; assay type: ADME, Microsome
[8] = Cmax in Sprague-Dawley rat at 5 mg/kg, po; assay type: ADME, organism-based; set-up: dose 5 mg/kg, route oral; settings: in vivo
Outline: (§1)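 Adult male Sprague–Dawley rats (275–350 g). iv dosing via lateral tail vein (3% DMSO/30% Solutol/67% PBS or 100% saline); oral gavage after overnight fast (Tween 80/propylene carbonate/propylene glycol, saline, or 2% HCl–water). Seven serial tail-vein blood samples over 6 or 24 h; plasma protein-precipitated with acetonitrile, LC–MS/MS; noncompartmental parameters.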

[9] = molecular target: Histamine H1 receptor (Homo sapiens, UniProt P35367); assay: Binding affinity to human histamine H1 receptor
[10] = AUC (0 to t) in Sprague-Dawley rat at 5 mg/kg, po; assay type: ADME, organism-based; set-up: dose 5 mg/kg, route oral; settings: plasma; outline: as §1
[11] = Oral bioavailability in Sprague-Dawley rat at 5 mg/kg; assay type: ADME, organism-based; settings: in vivo; outline: as §1
[12] = molecular target: Histamine H4 receptor (Homo sapiens, UniProt Q9H3N8); assay: Binding affinity to human histamine H4 receptor
[13] = molecular target: Cytochrome P450 2C19 (Homo sapiens, UniProt P33261); assay: Inhibition of CYP2C19; assay type: ADME
[14] = Half life in human liver microsomes; assay type: ADME, Microsome
[15] = Half life in Sprague-Dawley rat at 1 mg/kg, iv; assay type: ADME, organism-based; set-up: dose 1 mg/kg, route intravenous; settings: in vivo; outline: as §1
[16] = Clearance in Sprague-Dawley rat at 1 mg/kg, iv; assay type: ADME, organism-based; set-up: dose 1 mg/kg, route intravenous; settings: in vivo; outline: as §1
[17] = Volume of distribution in Sprague-Dawley rat at 1 mg/kg, iv; assay type: ADME, organism-based; set-up: dose 1 mg/kg, route intravenous; settings: in vivo; outline: as §1
[18] = molecular target: Cytochrome P450 3A4 (Homo sapiens, UniProt P08684); assay: Inhibition of CYP3A4; assay type: ADME
[19] = molecular target: Cytochrome P450 2D6 (Homo sapiens, UniProt P10635); assay: Inhibition of CYP2D6; assay type: ADME
[20] = molecular target: T1, Cytochrome P450 1A2 (Homo sapiens, UniProt P05177); assay: Inhibition of CYP1A2; assay type: ADME
T1 sequence (P05177 whole entry): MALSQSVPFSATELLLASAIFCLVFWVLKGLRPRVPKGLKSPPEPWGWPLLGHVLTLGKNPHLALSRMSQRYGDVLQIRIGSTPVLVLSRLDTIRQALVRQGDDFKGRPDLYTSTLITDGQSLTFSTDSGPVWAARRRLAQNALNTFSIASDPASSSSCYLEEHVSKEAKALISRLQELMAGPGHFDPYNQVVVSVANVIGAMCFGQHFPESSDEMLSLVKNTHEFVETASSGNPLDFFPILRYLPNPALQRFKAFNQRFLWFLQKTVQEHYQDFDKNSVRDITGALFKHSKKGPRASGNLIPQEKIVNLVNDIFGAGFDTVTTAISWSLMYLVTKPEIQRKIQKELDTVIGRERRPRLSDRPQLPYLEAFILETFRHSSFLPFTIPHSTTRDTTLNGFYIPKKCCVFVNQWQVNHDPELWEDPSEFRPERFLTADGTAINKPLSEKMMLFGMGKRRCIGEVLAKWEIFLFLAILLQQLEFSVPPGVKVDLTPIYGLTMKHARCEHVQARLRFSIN

[21] = Ratio of drug level in brain to plasma in Sprague-Dawley rat at 5 mg/kg, po at 6 hrs; assay type: ADME, organism-based; set-up: dose 5 mg/kg, route oral; settings: read-out: BPR
Outline: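 Brain-to-plasma ratio from the 6 h time point after 5 mg/kg po dosing in Sprague–Dawley rats; plasma drug measured by LC–MS/MS after acetonitrile protein precipitation.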

[22] = molecular target: Voltage-gated inwardly rectifying potassium channel KCNH2 (Homo sapiens, UniProt Q12809); assay: Inhibition of human ERG by patch clamp assay
Outline: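 hERG inhibition measured in a patch clamp assay.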

[23] = Solubility of the compound in water; assay type: physicochemical; settings: buffer
[24] = system: Rattus norvegicus; assay: Toxicity in rat assessed as rat assessed as adverse EEG activity up to 30 mg/kg, ip; assay type: organism-based; set-up: dose 30 mg/kg, route intraperitoneal; settings: in vivo
Outline: (§2)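 Rats implanted for chronic EEG/EMG recording, dosed ip up to 30 mg/kg; EEG monitored for adverse activity, and sleep after the wake period scored for rebound up to 22 h post-dose.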

[25] = system: Caco-2; assay: Permeability across human Caco2 cells; assay type: ADME, cell-based
[26] = Plasma protein binding in rat at 5 uM after 1 hr by LC-MS/MS analysis; assay type: ADME, cell-free; settings: read-out: PPB (converted)
[27] = system: Salmonella typhimurium; assay: Genotoxicity against Salmonella typhimurium by AMES test; assay type: toxicity, organism-based; settings: salmonella enterica subsp. enterica serovar typhimurium
[28] = system: Rattus norvegicus; assay: Wake promoting activity in rat assessed as cumulative wake time at 10 mg/kg, ip after 4 hrs (reference value: 76+/-6 mins); assay type: functional; settings: route intraperitoneal
[29] = molecular target: Histamine H3 receptor (Rattus norvegicus) (UniProt Q9QYN8); assay: Antagonist activity at histamine H3 receptor on rat cortex membrane by [35S]GTPgammaS binding assay; assay type: functional, tissue-based
[30] = system: Rattus norvegicus; assay: Wake promoting activity in rat assessed as cumulative wake time at 30 mg/kg, ip after 4 hrs (reference value: 76+/-6 mins); assay type: functional; settings: route intraperitoneal
[31] = system: Rattus norvegicus; assay: Antidipsogenic activity in ip dosed Harlan Long Evans rat assessed as inhibition of RAMH-induced water drinking; assay type: functional
Outline: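 Water drinking for 30 min beginning 20 min after RAMH (10 mg/kg ip); test compound in saline given beforehand. Per-rat percent inhibition normalized to RAMH group mean drinking; group means compared by one-way ANOVA with Dunnett's test versus RAMH group.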

[32] = Plasma protein binding in human at 5 uM after 1 hr by LC-MS/MS analysis; assay type: ADME, cell-free; settings: read-out: PPB (converted)
[33] = Plasma protein binding in dog at 5 uM after 1 hr by LC-MS/MS analysis; assay type: ADME, cell-free, Canis lupus familiaris; settings: read-out: PPB (converted)
[34] = system: Rattus norvegicus; assay: Toxicity in rat assessed as rat assessed as sleep rebound up to 30 mg/kg, ip up to 22 hrs; assay type: organism-based; set-up: dose 30 mg/kg, route intraperitoneal; settings: in vivo; outline: as §2
[35] = Plasma protein binding in mouse at 5 uM after 1 hr by LC-MS/MS analysis; assay type: ADME, cell-free; settings: read-out: PPB (converted)
[36] = molecular target: Histamine H3 receptor (Rattus norvegicus) (UniProt Q9QYN8); assay: Inverse agonist activity at histamine H3 receptor on rat cortex membrane by [35S]GTPgammaS binding assay; assay type: functional
[37] = Fraction unbound in rat brain homogenate; assay type: ADME, tissue-based
[38] = system: Rattus norvegicus; assay: Wake promoting activity in ip dosed rat assessed as increased wake activity after 4 hrs; assay type: functional, organism-based

Chain of Histamine H3 receptor (Homo sapiens, UniProt Q9Y5N1) (Q9Y5N1 whole entry): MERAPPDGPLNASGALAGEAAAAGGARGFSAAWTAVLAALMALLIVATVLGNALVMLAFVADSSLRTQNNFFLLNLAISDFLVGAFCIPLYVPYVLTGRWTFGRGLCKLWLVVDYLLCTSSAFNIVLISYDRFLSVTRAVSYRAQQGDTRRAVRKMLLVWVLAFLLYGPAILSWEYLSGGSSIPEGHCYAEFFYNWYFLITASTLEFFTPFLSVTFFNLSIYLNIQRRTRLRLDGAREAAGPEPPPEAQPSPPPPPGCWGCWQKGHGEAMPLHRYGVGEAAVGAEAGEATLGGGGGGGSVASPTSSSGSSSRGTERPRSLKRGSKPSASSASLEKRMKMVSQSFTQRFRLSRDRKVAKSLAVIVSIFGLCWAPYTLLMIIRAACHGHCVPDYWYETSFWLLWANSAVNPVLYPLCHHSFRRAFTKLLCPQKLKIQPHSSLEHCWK
Chain of Histamine H3 receptor (Rattus norvegicus, UniProt Q9QYN8) (Q9QYN8 whole entry): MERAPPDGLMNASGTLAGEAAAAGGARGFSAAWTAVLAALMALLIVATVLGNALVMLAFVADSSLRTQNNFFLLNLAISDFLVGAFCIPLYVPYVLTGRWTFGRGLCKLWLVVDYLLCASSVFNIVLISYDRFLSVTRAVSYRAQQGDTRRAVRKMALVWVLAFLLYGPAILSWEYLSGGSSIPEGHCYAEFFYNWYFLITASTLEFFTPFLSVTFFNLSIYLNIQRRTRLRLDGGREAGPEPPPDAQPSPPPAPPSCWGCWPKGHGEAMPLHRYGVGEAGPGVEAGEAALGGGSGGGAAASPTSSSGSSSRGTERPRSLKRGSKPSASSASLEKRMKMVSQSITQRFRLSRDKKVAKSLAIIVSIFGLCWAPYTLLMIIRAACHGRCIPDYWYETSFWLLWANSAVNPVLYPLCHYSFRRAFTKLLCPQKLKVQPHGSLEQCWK
Chain of Cytochrome P450 2C9 (P11712 whole entry): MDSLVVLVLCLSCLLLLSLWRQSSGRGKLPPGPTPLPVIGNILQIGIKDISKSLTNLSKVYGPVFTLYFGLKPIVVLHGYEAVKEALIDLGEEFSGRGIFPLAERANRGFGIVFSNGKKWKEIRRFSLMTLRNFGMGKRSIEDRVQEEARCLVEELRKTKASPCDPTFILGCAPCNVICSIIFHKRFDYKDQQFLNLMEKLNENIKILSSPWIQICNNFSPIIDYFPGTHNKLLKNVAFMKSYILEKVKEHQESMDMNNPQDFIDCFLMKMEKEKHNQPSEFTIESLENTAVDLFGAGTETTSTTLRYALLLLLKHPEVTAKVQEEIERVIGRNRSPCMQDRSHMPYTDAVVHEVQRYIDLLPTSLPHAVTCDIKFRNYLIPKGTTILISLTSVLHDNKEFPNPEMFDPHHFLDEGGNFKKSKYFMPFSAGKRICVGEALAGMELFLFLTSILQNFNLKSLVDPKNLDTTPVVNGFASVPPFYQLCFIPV
Chain of Histamine H2 receptor (P25021 whole entry): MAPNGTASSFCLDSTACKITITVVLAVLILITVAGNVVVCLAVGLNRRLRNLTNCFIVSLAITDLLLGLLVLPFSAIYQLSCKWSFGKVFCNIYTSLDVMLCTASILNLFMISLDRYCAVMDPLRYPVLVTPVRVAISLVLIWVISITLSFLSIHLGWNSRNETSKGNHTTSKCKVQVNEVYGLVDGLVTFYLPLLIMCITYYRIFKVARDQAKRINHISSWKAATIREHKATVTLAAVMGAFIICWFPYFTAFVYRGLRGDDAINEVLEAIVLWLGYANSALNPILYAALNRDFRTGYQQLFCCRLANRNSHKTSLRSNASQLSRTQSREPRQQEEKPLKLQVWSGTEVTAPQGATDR
Chain of Histamine H1 receptor (P35367 whole entry): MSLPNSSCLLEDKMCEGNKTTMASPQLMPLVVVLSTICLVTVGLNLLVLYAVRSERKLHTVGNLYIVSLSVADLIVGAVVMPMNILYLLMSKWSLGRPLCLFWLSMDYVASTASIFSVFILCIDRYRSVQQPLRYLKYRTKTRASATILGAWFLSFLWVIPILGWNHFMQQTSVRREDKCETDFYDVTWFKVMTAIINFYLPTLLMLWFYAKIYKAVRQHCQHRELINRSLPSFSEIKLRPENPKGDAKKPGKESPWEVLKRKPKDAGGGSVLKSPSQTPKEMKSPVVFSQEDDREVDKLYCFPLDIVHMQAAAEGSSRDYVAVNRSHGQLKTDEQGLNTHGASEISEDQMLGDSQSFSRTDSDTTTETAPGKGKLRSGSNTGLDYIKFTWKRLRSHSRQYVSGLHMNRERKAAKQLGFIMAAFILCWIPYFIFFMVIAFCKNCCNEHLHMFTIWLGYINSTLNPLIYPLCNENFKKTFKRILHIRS
Chain of Cytochrome P450 2C19 (P33261 whole entry): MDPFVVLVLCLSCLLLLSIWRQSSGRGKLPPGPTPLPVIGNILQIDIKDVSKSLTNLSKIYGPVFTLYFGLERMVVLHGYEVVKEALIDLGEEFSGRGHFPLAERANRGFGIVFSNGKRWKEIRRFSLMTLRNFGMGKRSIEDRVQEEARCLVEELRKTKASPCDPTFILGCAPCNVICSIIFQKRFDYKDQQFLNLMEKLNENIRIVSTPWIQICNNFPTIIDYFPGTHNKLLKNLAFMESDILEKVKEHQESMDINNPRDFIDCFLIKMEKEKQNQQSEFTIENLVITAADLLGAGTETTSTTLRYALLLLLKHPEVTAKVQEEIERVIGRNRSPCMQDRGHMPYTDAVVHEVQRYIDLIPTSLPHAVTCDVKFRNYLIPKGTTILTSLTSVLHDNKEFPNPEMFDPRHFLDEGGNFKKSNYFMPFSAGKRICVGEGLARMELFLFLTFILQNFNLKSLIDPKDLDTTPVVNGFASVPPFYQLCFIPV
Chain of Histamine H4 receptor (Q9H3N8 whole entry): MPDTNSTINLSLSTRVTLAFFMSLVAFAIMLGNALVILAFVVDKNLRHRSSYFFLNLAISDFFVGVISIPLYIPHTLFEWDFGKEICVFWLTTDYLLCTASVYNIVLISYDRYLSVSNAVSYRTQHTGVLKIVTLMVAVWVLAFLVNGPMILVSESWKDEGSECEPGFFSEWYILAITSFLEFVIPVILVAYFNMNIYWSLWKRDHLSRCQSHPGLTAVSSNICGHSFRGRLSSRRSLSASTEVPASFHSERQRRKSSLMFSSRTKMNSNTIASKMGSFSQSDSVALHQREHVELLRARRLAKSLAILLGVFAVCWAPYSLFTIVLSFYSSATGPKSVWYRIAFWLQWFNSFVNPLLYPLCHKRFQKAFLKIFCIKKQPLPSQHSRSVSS
Chain of Cytochrome P450 3A4 (P08684 whole entry): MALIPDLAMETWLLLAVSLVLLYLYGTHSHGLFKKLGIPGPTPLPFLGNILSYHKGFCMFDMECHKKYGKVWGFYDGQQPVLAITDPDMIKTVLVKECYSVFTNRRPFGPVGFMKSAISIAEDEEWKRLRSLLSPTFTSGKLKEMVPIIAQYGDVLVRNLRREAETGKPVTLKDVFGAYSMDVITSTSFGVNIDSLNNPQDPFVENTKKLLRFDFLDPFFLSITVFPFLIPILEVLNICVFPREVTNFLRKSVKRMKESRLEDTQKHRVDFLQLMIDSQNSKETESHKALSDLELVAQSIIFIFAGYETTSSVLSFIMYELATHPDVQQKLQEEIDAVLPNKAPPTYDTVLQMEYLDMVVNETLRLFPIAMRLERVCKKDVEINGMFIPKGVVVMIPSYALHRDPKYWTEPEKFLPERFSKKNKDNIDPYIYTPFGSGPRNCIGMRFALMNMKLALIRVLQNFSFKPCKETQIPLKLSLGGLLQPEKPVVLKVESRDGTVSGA
Chain of Histamine H3 receptor (Rattus norvegicus) (Q9QYN8 whole entry): as the sequence (Q9QYN8 whole entry) above
Chain of Cytochrome P450 2D6 (P10635 whole entry): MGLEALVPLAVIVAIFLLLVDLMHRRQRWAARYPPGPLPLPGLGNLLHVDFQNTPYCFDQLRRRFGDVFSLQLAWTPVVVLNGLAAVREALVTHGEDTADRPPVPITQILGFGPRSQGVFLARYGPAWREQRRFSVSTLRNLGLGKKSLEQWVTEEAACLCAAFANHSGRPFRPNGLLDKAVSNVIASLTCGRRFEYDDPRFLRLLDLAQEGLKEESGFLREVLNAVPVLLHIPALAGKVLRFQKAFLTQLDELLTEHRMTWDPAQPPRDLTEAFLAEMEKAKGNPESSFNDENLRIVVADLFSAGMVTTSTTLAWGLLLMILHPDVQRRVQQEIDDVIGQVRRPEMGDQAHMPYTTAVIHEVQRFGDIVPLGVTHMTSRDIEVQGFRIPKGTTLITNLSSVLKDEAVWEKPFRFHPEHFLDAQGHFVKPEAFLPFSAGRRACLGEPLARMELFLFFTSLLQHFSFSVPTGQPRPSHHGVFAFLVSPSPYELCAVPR

SMILES: COCn1ncc(-c2ccc(OCCCN3CCC[C@H]3C)cc2)c(OC)c1=O
- pKi [1]: 7.89
- pKi [2]: 8.30

SMILES: C[C@@H](COc1ccc(-c2cn[nH]c(=O)c2)cc1)CN1CCC[C@H]1C
- pKi [1]: 7.37

SMILES: COCn1ncc(-c2ccc(OCCCN3CCC[C@H]3C)cc2)cc1=O
- pKi [1]: 7.85
- half-life [3]: > 40 min
- pKi [4]: < 5.00
- half-life [5]: > 40 min
- pIC50 [6]: < 4.52
- half-life [7]: > 40 min
- Cmax [8]: 53 ng/mL
- pKi [9]: < 5.00
- AUC(0-t) [10]: 42 ng·h/mL
- bioavailability [11]: 6%
- pKi [12]: < 5.00
- pIC50 [13]: < 4.52
- pKi [2]: 8.40
- half-life [14]: > 40 min
- half-life [15]: 24 min
- clearance [16]: 93 mL/min/kg
- Vd [17]: 3.2 L/kg
- pIC50 [18]: < 4.52
- pIC50 [19]: < 4.52
- pIC50 [20]: < 4.52

SMILES: COc1cn[nH]c(=O)c1-c1ccc(OCCCN2CCC[C@H]2C)cc1
- pKi [1]: 7.21
- pKi [2]: 7.70

SMILES: C[C@H](COc1ccc(-c2cn[nH]c(=O)c2)cc1)CN1CCC[C@H]1C
- pKi [1]: 8.40
- half-life [3]: > 40 min
- pKi [4]: < 5.00
- half-life [5]: > 40 min
- Kp at 6 h [21]: 6.2
- pIC50 [6]: < 4.52
- half-life [7]: > 40 min
- Cmax [8]: 187 ng/mL
- pKi [9]: < 5.00
- AUC(0-t) [10]: 762 ng·h/mL
- bioavailability [11]: 24%
- pKi [12]: < 5.00
- pIC50 [13]: < 4.52
- half-life [14]: > 40 min
- half-life [15]: 126 min
- clearance [16]: 21 mL/min/kg
- Vd [17]: 3.9 L/kg
- pIC50 [18]: < 4.52
- pIC50 [19]: < 4.52
- pIC50 [20]: < 4.52

SMILES: C[C@@H]1CCCN1CCCOc1ccc(-c2cn[nH]c(=O)c2)cc1
- pKi [1]: 8.05
- pIC50 [22]: 5.00
- solubility [23]: soluble
- Activity [24]: Non-toxic
- permeability [25]: permeable
- fraction unbound at 1 h, 5 µM [26]: 0.8
- Kp at 6 h [21]: 1.8
- Activity [27]: Non-toxic
- Time [28]: 191 min
- Cmax [8]: 401 ng/mL
- Activity [29]: Active
- Activity [30]: 95%
- ED50 [31]: 0.03 mg/kg
- fraction unbound at 1 h, 5 µM [32]: 0.8
- fraction unbound at 1 h, 5 µM [33]: 0.8
- AUC(0-t) [10]: 1290 ng·h/mL
- bioavailability [11]: 22%
- Activity [34]: Non-toxic
- fraction unbound at 1 h, 5 µM [35]: 0.8
- Activity [36]: Active
- pKi [2]: 8.52
- clearance [16]: 10 mL/min/kg
- fraction unbound [37]: 0.45
- Activity [38]: Dose-dependent effect

SMILES: COCn1ncc(OC)c(-c2ccc(OCCCN3CCC[C@H]3C)cc2)c1=O
- pKi [1]: 7.72
- pKi [2]: 8.00

SMILES: C[C@H](COc1ccc(-c2cn[nH]c(=O)c2)cc1)CN1CCCCC1
- pKi [1]: 7.47
- pKi [2]: 7.60

SMILES: C[C@@H](COc1ccc(-c2cn[nH]c(=O)c2)cc1)CN1CCCCC1
- pKi [1]: 6.88
- pKi [2]: 7.33
